Laboratory results: ChEMBL document CHEMBL1949565, “4-nitrobenzyloxycarbonyl derivatives of O(6)-benzylguanine as hypoxia-activated prodrug inhibitors of O(6)-alkylguanine-DNA alkyltransferase (AGT), which produces resistance to agents targeting the O-6 position of DNA guanine” (J Med Chem, 2011)
The source made the active and inactive calls. The rule behind the calls is not given here.

How the values were obtained:
[1] = species: Homo sapiens; test: Inhibition of human recombinant AGT assessed as prevention of O6-(2-chloroethyl)guanine and N1,O6-ethanoguanine-DNA adduct repair at 0.1 uM after 30 mins by fluorescence assay
Procedure, shortened: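 Purified recombinant human AGT (~40 fmol) in stabilization buffer (20 mM Tris-HCl, 1 mM EDTA, 1 mg/mL BSA, 0.1 mM DTT, 2 μg/mL L1210 DNA, pH 7.4) preincubated with inhibitor 30 min, 37 °C. Then added to L1210 DNA substrate treated with a chloroethylating hydrazine (~50 fmol lesions), 30 min, 37 °C. Heated 50 °C 2–3 h. Cross-links quantified by Hoechst 33258 fluorescence before/after heat denaturation. Inhibition derived from remaining cross-link precursors.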

[2] = Prodrug activation assessed as formation of O6-benzylguanine under oxygen-deficient condition at 20 uM after 1 hr by HPLC analysis in presence of xanthine/xanthine oxidase
Procedure, shortened: (§1)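 Test agent at 20 μM (from DMSO) in 100 mM potassium phosphate pH 7.4 at 37 °C, with either cytochrome P450 reductase plus 1 mM NADPH, or 0.16 units/mL xanthine oxidase plus 1 mM xanthine. Oxygen deficiency came from glucose oxidase/catalase with 10 mM glucose. Aerobic mixtures omitted glucose and were shaken as shallow layers in sealed flasks. Samples at 0 and 1 h were quenched with acetonitrile and analysed by HPLC.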

[3] = test system: EMT6; test: Prodrug activation in mouse EMT6 cells assessed as formation of O6-benzylguanine under normoxic condition at 20 uM after 3 hrs by HPLC analysis; type: cell-based; conditions: emt6, 3 h
Procedure, shortened: (§2)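 Cells at 10^7/mL with ~20 μM prodrug at 37 °C: EMT6 in DMEM with 10% FBS, DU145 in α-MEM with 10% FBS, each with 10 mM glucose. Normoxic suspensions were shaken as shallow layers in flasks. Oxygen-deficient incubations used sealed tubes with an extra 10 mM glucose, glucose oxidase 2 units/mL and catalase 120 units/mL. Samples at 0–3 h were acetonitrile-extracted and analysed by HPLC.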

[4] = test system: DU-145; test: Prodrug activation in human DU145 cells assessed as formation of O6-benzylguanine under normoxic condition at 20 uM after 3 hrs by HPLC analysis; type: cell-based; conditions: du-145, 3 h; procedure, shortened: as §2
[5] = Prodrug activation assessed as formation of O6-benzylguanine under normoxic condition at 20 uM after 1 hr by HPLC analysis in presence of NADPH:CYP450 reductase; type: ADME; procedure, shortened: as §1
[6] = test system: DU-145; test: Inhibition of AGT-mediated potentiation of laromustine-induced cytotoxicity in human DU145 cells at 40 uM pretreated for 6 hrs prior laromustine addition measured after 24 hrs incubation under normoxic condition by clonogenic assay; type: functional, cell-based
Procedure, shortened: (§3)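 DU145 monolayers seeded at 2.5 × 10^5 cells per flask and treated 3 days later. Pretreatment with prodrug for 6 h, then laromustine added in medium for 24 h at 37 °C; DMSO ≤ 0.05%. For oxygen deficiency, glucose oxidase 2 units/mL plus catalase 120 units/mL in high-glucose DMEM, with flasks nitrogen-flushed and sealed. Aerobic flasks were unsealed and lacked these enzymes. Colonies were crystal-violet stained after 10–14 days; plating in duplicate.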

[7] = Prodrug activation assessed as formation of O6-benzylguanine under normoxic condition at 20 uM after 1 hr by HPLC analysis in presence of xanthine/xanthine oxidase; procedure, shortened: as §1
[8] = Prodrug activation assessed as formation of O6-benzylguanine under oxygen-deficient condition at 20 uM after 1 hr by HPLC analysis in presence of NADPH:CYP450 reductase; type: ADME; procedure, shortened: as §1
[9] = test system: DU-145; test: Prodrug activation in human DU145 cells assessed as formation of O6-benzylguanine under oxygen-deficient condition at 20 uM after 3 hrs by HPLC analysis; type: cell-based; conditions: du-145, 3 h; procedure, shortened: as §2
[10] = Prodrug activation assessed as formation of O6-benzylguanine in presence of Zn/EDTA
Procedure, shortened: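 Each agent at 50 μM in 50 mM Tris-HCl, 10 mM EDTA, pH 7.0, was shaken briefly with about 4 mg/mL Zn dust at room temperature. After centrifugation, the supernatant was analysed by reverse-phase HPLC with UV detection at 280 nm.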

[11] = species: Homo sapiens; test: Inhibition of human recombinant AGT assessed as prevention of O6-(2-chloroethyl)guanine and N1,O6-ethanoguanine-DNA adduct repair at 50 uM after 30 mins by fluorescence assay
Procedure, shortened: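 About 40 fmol purified recombinant human AGT in stabilization buffer (20 mM Tris-HCl, 1 mM EDTA, BSA 1 mg/mL, 0.1 mM DTT, L1210 DNA, pH 7.4) preincubated with inhibitor for 30 min at 37 °C. It was then incubated 30 min at 37 °C with L1210 DNA bearing O6-chloroethylguanine/N1,O6-ethanoguanine lesions (~50 fmol). Unrepaired lesions were converted to cross-links at 50 °C for 2–3 h. Cross-linking was read by Hoechst 33258 fluorescence before and after heat denaturation.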

[12] = test system: DU-145; test: Inhibition of AGT-mediated potentiation of laromustine-induced cytotoxicity in human DU145 cells at 40 uM pretreated for 6 hrs prior laromustine addition measured after 24 hrs incubation under oxygen deficiency condition by clonogenic assay; type: functional, cell-based; procedure, shortened: as §3
[13] = test system: EMT6; test: Prodrug activation in mouse EMT6 cells assessed as formation of O6-benzylguanine under oxygen-deficient condition at 20 uM after 3 hrs by HPLC analysis; type: cell-based; conditions: emt6, 3 h; procedure, shortened: as §2

Q: For `Nc1nc(OCc2ccccc2)c2nc[nH]c2n1`, which inhibition [1] is on record?
A: 47%

Q: Which results are given for `CC(C)(OC(=O)Nc1nc(OCc2ccccc2)c2nc[nH]c2n1)c1ccc([N+](=O)[O-])cc1`?
A: Drug metabolism [2]: 14.8 µM; Drug metabolism [3]: Not Active; Drug metabolism [4]: Not Active; Drug metabolism [5]: 0.1 µM; inhibition [6]: inactive; Drug metabolism [7]: < 0.05 µM; Drug metabolism [8]: 13.9 µM; Drug metabolism [9]: Active; Drug degradation [10]: 54.8 %molar; inhibition [11]: < 1%; inhibition [12]: Active; Drug metabolism [13]: Active

Q: With `CC(OC(=O)Nc1nc(OCc2ccccc2)c2nc[nH]c2n1)c1ccc([N+](=O)[O-])cc1` (stereo unspecified) as the compound, how does the Drug metabolism [2] read?
A: 11.6 µM

Q: And the Drug metabolism [3]?
A: Not Active

Q: And the Drug metabolism [4]?
A: Not Active

Q: What about the Drug metabolism [5] of the same compound?
A: < 0.05 µM

Q: And the Drug metabolism [7]?
A: < 0.05 µM

Q: What about the Drug metabolism [8] of the same compound?
A: 0.1 µM

Q: What about the Drug degradation [10] of the same compound?
A: 35.4 %molar

Q: What about the inhibition [11] of the same compound?
A: < 1%

Q: What about the Drug metabolism [13] of the same compound?
A: Active

Q: Which results are given for `O=C(Nc1nc(OCc2ccccc2)c2nc[nH]c2n1)OCc1ccc([N+](=O)[O-])cc1`?
A: Drug metabolism [2]: 2.8 µM; Drug metabolism [3]: Not Active; Drug metabolism [4]: Not Active; Drug metabolism [5]: < 0.05 µM; Drug metabolism [7]: < 0.05 µM; Drug metabolism [8]: < 0.05 µM; Drug degradation [10]: 4 %molar; inhibition [11]: < 1%; Drug metabolism [13]: Active
